Each structure is given as a SMILES string. Calls of active or inactive are those of the source. No cut-off for these calls is given here.

Consider 15 compounds from ChEMBL document CHEMBL1153723, “Cytotoxic effects of cardiac glycosides in colon cancer cells, alone and in combination with standard chemotherapeutic drugs” (J Nat Prod, 2009).

Assay [1] has as its system HT-29. As to the kind of experiment: Cytotoxicity against human HT-29 cells after 72 hrs by FMCA method. The assay is classed as functional, cell-based. Conditions: HT-29, 72 h. In outline:
(§1)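 FMCA: cells seeded at 5000/well onto compound plates at nine concentrations (1:2 serial dilutions in PBS from DMSO solutions), in duplicate, for 72 h at 37 °C. Then washed, given fluorescein diacetate for 50 min at 37 °C, and fluorescence read at 485/520 nm. HT29 and CC20 were grown in DMEM, HCT116 in McCoy's 5A. IC50 from nonlinear regression of log concentration–effect curves; three independent experiments, mean ± SEM.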

A short description of assay [2]: Cytotoxicity against human CC20 cells after 72 hrs by FMCA method. It is filed as functional, cell-based. Conditions: CC20, 72 h. The method, boiled down:
as §1

Assay [3] can be described thus: Cytotoxicity against human CC20 cells after 72 hrs by FMCA method relative to digoxin. It is filed as functional.
Assay [4] has as its system HT-29. As to the kind of experiment: Cytotoxicity against human HT-29 cells assessed as survival index at 10 uM after 72 hrs by FMCA method. The assay is classed as functional. The conditions noted are these: HT-29, 72 h, read-out: Survival. In outline: (§2)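 Library screen by FMCA at a final 10 µM (10 mM DMSO stocks diluted in PBS); 5000 cells/well, 72 h at 37 °C, then fluorescein diacetate for 50 min with fluorescence at 485/520 nm. Survival index is well fluorescence as % of control wells after blank subtraction. QC required signal/blank >10 and CV <30% in control and blank wells.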

Assay [5] concerns HCT-116. In words: Cytotoxicity against human HCT116 cells assessed as survival index at 10 uM after 72 hrs by FMCA method. It is filed as functional. The conditions noted are these: HCT-116, 72 h, read-out: Survival. The method, boiled down: as §2
Assay [6] relates to HCT-116. In words: Cytotoxicity against human HCT116 cells after 72 hrs by FMCA method relative to digoxin. It is filed as functional.
Assay [7] relates to HCT-116. In words: Cytotoxicity against human HCT116 cells after 72 hrs by FMCA method. It is filed as functional, cell-based. The conditions noted are these: HCT-116, 72 h. In outline: as §1
Assay [8] has as its system HT-29. In words: Cytotoxicity against human HT-29 cells after 72 hrs by FMCA method relative to digoxin. The assay is classed as functional.
Assay [9] can be described thus: Cytotoxicity against human CC20 cells assessed as survival index at 10 uM after 72 hrs by FMCA method. The assay is classed as functional. The conditions noted are these: CC20, 72 h, read-out: Survival. The method, boiled down:
as §2

Assay [10] can be described thus: Inhibition of Na+/K+ ATPase relative to digoxin.
Assay [11] can be described thus: Cytotoxicity against human colon cancer cells after 72 hrs by FMCA method. It is filed as functional, cell-based. Conditions: Primary cultures of tumor cells from patients.
Assay [12] relates to HT-29. In words: Inhibition of TNF-alpha-stimulated NF-kappaB translocation from cytoplasm to nucleus in human HT-29 cells at 0.4 to 10 uM. The assay is classed as functional, cell-based. In outline: (§3)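 NF-κB activation high-content kit run per manufacturer: TNF-α-stimulated cells treated at 0.4, 2 and 10 µM (or 0.2, 1 and 5 µM). Cytoplasm-to-nucleus translocation of NF-κB quantified by automated imaging (ArrayScan). TNF-α and bortezomib served as controls.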

The subject of another assay is HeLa. As to the kind of experiment: Inhibition of TNF-alpha-stimulated NF-kappaB translocation from cytoplasm to nucleus in human HeLa cells at 0.4 to 10 uM. It is filed as functional, cell-based. In outline: as §3
A further assay has as its system MCF7. As to the kind of experiment: Inhibition of TNF-alpha-stimulated NF-kappaB translocation from cytoplasm to nucleus in human MCF7 cells at 0.4 to 10 uM. It is filed as functional, cell-based. In outline: as §3

As to `C[C@@H]1O[C@@H](O[C@H]2CC[C@]3(C=O)[C@H]4CC[C@]5(C)[C@@H](C6=CC(=O)OC6)CC[C@]5(O)[C@@H]4CC[C@]3(O)C2)[C@H](O)[C@H](O)[C@H]1O` [CONVALLATOXIN], the results for the 50% inhibitory concentration (IC50) (with HT-29 [1]; in assay [2]; with HCT-116 [7]) were 550 nM, less than 40 nM and less than 40 nM, respectively. Moreover, the Activity in [3] is listed as 0.03; in the assay with HCT-116 [6], 0.04; in the assay with HT-29 [8] it was 0.39. Further, the viability at 10 µM with HT-29 [4] came to 20%; in the assay on HCT-116 [5], 3%; in assay [9], 1%.

`CO[C@H]1C[C@H](O[C@H]2CC[C@]3(C=O)[C@H]4CC[C@]5(C)[C@@H](C6=CC(=O)OC6)CC[C@]5(O)[C@@H]4CC[C@]3(O)C2)O[C@H](C)[C@H]1O` [CYMARIN]: the viability at 10 µM in the assay on HT-29 [4] turned out to be 26%; in the assay on HCT-116 [5], 4%; in assay [9], 2%.

With `C[C@@H]1CC[C@@]2(OC1)O[C@H]1[C@@H](O)[C@H]3[C@@H]4CC[C@H]5C[C@@H](O[C@@H]6O[C@H](CO)[C@H](O[C@@H]7O[C@H](CO)C(O)[C@H](O[C@@H]8OC[C@@H](O)[C@H](O)[C@H]8O)[C@H]7O[C@@H]7O[C@H](CO)[C@H](O)[C@H](O[C@@H]8O[C@H](CO)[C@@H](O)[C@H](O)[C@H]8O)[C@H]7O)[C@H](O)[C@H]6O)[C@H](O)C[C@]5(C)[C@H]4CC[C@]3(C)[C@H]1[C@@H]2C` (stereo partly drawn) [DIGITONIN], the 50% inhibitory concentration (IC50) – broadly, the concentration that gives 50% inhibition – with HT-29 [1] amounted to 5600 nM; in assay [2] it was 9600 nM; in the assay with HCT-116 [7], 8700 nM. Moreover, the viability at 10 µM with HT-29 [4] turned out to be 74%; in the assay on HCT-116 [5], 62%; in assay [9] it was 88%.

Consider `C[C@H]1O[C@@H](O[C@H]2[C@@H](O)C[C@H](O[C@H]3[C@@H](O)C[C@H](O[C@H]4CC[C@@]5(C)[C@H](CC[C@@H]6[C@@H]5CC[C@]5(C)[C@@H](C7=CC(=O)OC7)CC[C@]65O)C4)O[C@@H]3C)O[C@@H]2C)C[C@H](O)[C@@H]1O` [DIGITOXIN], for which the Activity in [10] amounted to 0.3; in assay [3], 1.71; in the assay with HCT-116 [6], 2.74; with HT-29 [8], 2.91. The IC50 was 4070 nM with HT-29 [1], 410 nM in assay [2], 100 nM in [11] and 740 nM with HCT-116 [7]. The viability at 10 µM came out at 28% with HT-29 [4], 4% in the assay with HCT-116 [5] and 2% in assay [9]. In addition, the inhibition entry in the assay on HT-29 [12], in the assay with HeLa and in the assay on MCF7 was “inactive” each time.

For the compound `C[C@H]1O[C@@H](O[C@H]2[C@@H](O)C[C@H](O[C@H]3[C@@H](O)C[C@H](O[C@H]4CC[C@@]5(C)[C@H](CC[C@@H]6[C@@H]5C[C@@H](O)[C@]5(C)[C@@H](C7=CC(=O)OC7)CC[C@]65O)C4)O[C@@H]3C)O[C@@H]2C)C[C@H](O)[C@@H]1O` [DIGOXIN], the Activity (in assay [10]; in [3]; in the assay with HCT-116 [6]; in the assay with HT-29 [8]) was 1 each time. The IC50 in the assay with HT-29 [1] amounted to 1400 nM; in assay [2], 240 nM; in [11] it was 100 nM; with HCT-116 [7] it was 270 nM. Moreover, the viability at 10 µM is 24% in the assay on HT-29 [4], 4% with HCT-116 [5] and 1% in assay [9]. The inhibition result in the assay with HT-29 [12], in the assay with HeLa and in the assay on MCF7 was “inactive” in each case.

For `CC(=O)O[C@H]1CC[C@@]2(C)[C@H](CC[C@@H]3[C@@H]2CC[C@]2(C)[C@@H](C4=CC(=O)OC4)[C@@H](OC(C)=O)C[C@]32O)C1` [GITOXIGENIN DIACETATE], the viability at 10 µM with HT-29 [4] was 40%; in the assay with HCT-116 [5] it was 17%; in assay [9], 2%.

In the case of `C[C@]12CC[C@H](O)C[C@H]1CC[C@@H]1[C@@H]2CC[C@]2(C)[C@@H](C3=CC(=O)OC3)[C@@H](O)C[C@]12O` [GITOXIGENIN], the values for the viability at 10 µM (with HT-29 [4]; in the assay with HCT-116 [5]; in assay [9]) were 81%, 63% and 54%, respectively.

Take `CC(=O)O[C@H]1C[C@H](O[C@H]2[C@@H](O)C[C@H](O[C@H]3[C@@H](O)C[C@H](O[C@H]4CC[C@@]5(C)[C@H](CC[C@@H]6[C@@H]5C[C@@H](O)[C@]5(C)[C@@H](C7=CC(=O)OC7)CC[C@]65O)C4)O[C@@H]3C)O[C@@H]2C)O[C@H](C)[C@H]1O[C@@H]1O[C@H](CO)[C@@H](O)[C@H](O)[C@H]1O` [LANATOSIDE C]: the viability at 10 µM with HT-29 [4] was 40%; in the assay on HCT-116 [5] it was 5%; in [9], 2%.

On to `CO[C@H]1[C@H](O)[C@H](O[C@H]2CC[C@@]3(C)[C@H](CC[C@@H]4[C@@H]3CC[C@]3(C)[C@@H](C5=CC(=O)OC5)CC[C@]43O)C2)O[C@@H](C)[C@@H]1O` [NERIIFOLIN], for which the viability at 10 µM came out at 19% in the assay with HT-29 [4], 3% in the assay on HCT-116 [5] and 2% in assay [9].

For `CO[C@H]1C[C@H](O[C@H]2CC[C@@]3(C)[C@H](CC[C@@H]4[C@@H]3CC[C@]3(C)[C@@H](C5=CC(=O)OC5)[C@@H](OC(C)=O)C[C@]43O)C2)O[C@@H](C)[C@@H]1O` [OLEANDRIN], the Activity in assay [10] was 0.42; in [3] it was 0.38; in the assay with HCT-116 [6], 0.3; in the assay with HT-29 [8], 0.31. For the same compound, the figures for the IC50 (in the assay with HT-29 [1]; in [2]; in the assay on HCT-116 [7]) were 440 nM, 90 nM and 80 nM, respectively. Moreover, the viability at 10 µM with HT-29 [4] is 20%; in the assay with HCT-116 [5], 3%; in assay [9] it was 2%. The inhibition result in the assay on HT-29 [12], in the assay with HeLa and in the assay with MCF7 was “inactive” in each case.

In the case of `C[C@@H]1O[C@@H](O[C@H]2C[C@@H](O)[C@]3(CO)[C@H]4[C@H](O)C[C@]5(C)[C@@H](C6=CC(=O)OC6)CC[C@]5(O)[C@@H]4CC[C@]3(O)C2)[C@H](O)[C@H](O)[C@H]1O` [OUABAIN], the viability at 10 µM in the assay with HT-29 [4] came out at 22%; in the assay with HCT-116 [5] it was 4%; in [9], 3%.

With `CO[C@H]1[C@H](O)[C@H](O[C@H]2CC[C@@]3(C=O)[C@H](CC[C@@H]4[C@@H]3CC[C@]3(C)[C@@H](C5=CC(=O)OC5)CC[C@]43O)C2)O[C@@H](C)[C@@H]1O` [PERUVOSIDE], the viability at 10 µM came out at 24% in the assay with HT-29 [4], 3% with HCT-116 [5] and 2% in assay [9].

Turning to `C[C@@H]1O[C@@H](O[C@@H]2C=C3CC[C@@H]4[C@H](CC[C@]5(C)[C@@H](c6ccc(=O)oc6)CC[C@]45O)[C@@]3(C)CC2)[C@H](O)[C@H](O)[C@H]1O` [PROSCILLARIDIN], the Activity in [10] was found to be 0.054; in assay [3], 0.21; in the assay with HCT-116 [6], 0.22; in the assay on HT-29 [8] it was 0.39. The values for the IC50 (in the assay with HT-29 [1]; in assay [2]; in the assay with HCT-116 [7]) were 550 nM, less than 300 nM and 60 nM, respectively. The results for the viability at 10 µM (with HT-29 [4]; in the assay on HCT-116 [5]; in assay [9]) were 18%, 1% and 3%, respectively.

Take `C[C@]12CC[C@H](O)C[C@H]1CC[C@@H]1[C@@H]2[C@H](O)C[C@]2(C)[C@@H](C3=CC(=O)OC3)CC[C@]12O` [SARMENTOGENIN]: the viability at 10 µM with HT-29 [4] amounted to 63%; in the assay with HCT-116 [5], 26%; in assay [9], 4%.

On to `C[C@]12CC[C@H]3[C@@H](CC[C@]4(O)C[C@@H](O)CC[C@]34C=O)[C@@]1(O)CC[C@@H]2C1=CC(=O)OC1` [STROPHANTHIDIN], for which the viability at 10 µM in the assay on HT-29 [4] came to 58%; in the assay with HCT-116 [5], 21%; in assay [9], 3%.
